Source: ChEMBL document CHEMBL3244403, “Cholecystokinin (pancreozymin). 4. Synthesis and properties of a biologically active analogue of the C-terminal heptapeptide with epsilon-hydroxynorleucine sulfate replacing tyrosine sulfate” (J Med Chem, 1978)
One block for each molecule: values may come before it. Active and inactive are the calls of the source. The calls are words filed in the database; no cut-off is given here. Starred links: 1 amine or outer side, 2 acyl side, 3 side chain; linkers in the order of their positions; H or OH if unused. Non-standard residues stand in square brackets, D forms with d. Residues, ends and D or L forms follow the SMILES beside them. *: point of attachment. X1 = O=C([C@H](CCCCOS(=O)(=O)O)N[*:1])[*:2]; sY = N[C@@H](Cc1ccc(OS(=O)(=O)O)cc1)C(=O)O; Boc = CC(C)(C)OC(=O)*

Legend:
Cavia porcellus [1] = species: Cavia porcellus; test: Agonist activity at cholecystokinin receptor in NIH guinea pig assessed as gall bladder contraction at 7 to 1900 ng by in situ assay; type: tissue-based
In short: (§1)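 Guinea pig gall bladder in situ (Ljungberg method), contraction recorded via strain gauge transducer after injection. Peptides first dissolved at 10 μg/mL in physiological saline containing 1 mg/mL NaHCO3 and 1 mg/mL L-cysteine. Response compared with injected standard cholecystokinin in Ivy dog units.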

Cavia porcellus [2] = species: Cavia porcellus; test: Agonist activity at cholecystokinin receptor in NIH guinea pig pancreatic acinar cells assessed as induction of amylase secretion
In short: (§2)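 Guinea pig pancreas collagenase-dispersed acini in 100% O2-gassed Hepes buffer pH 7.4 containing 0.5 mM calcium and 5 mM theophylline. Amylase in supernatant assayed in duplicate with Phedabas reagent. Release expressed as % of total cellular amylase appearing in medium during incubation. CCK-(26-33) used as reference.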

Cavia porcellus [3] = species: Cavia porcellus; test: Agonist activity at cholecystokinin receptor in NIH guinea pig pancreatic acinar cells assessed as induction of amylase secretion at 0.03 to 0.3 nM; in short: as §2
Cavia porcellus [4] = species: Cavia porcellus; test: Agonist activity at cholecystokinin receptor in NIH guinea pig assessed as gall bladder contraction at 7 to 21 ng by in situ assay; type: tissue-based; in short: as §1
[5] = Retardation factor of the compound using EtOAc-pyridine-AcOH-H2O at ratio of 120:20:6:11 as solvent system by thin layer chromatography; type: physicochemical
[6] = Retardation factor of the compound using 1-butanol-AcOH-H2O at ratio of 4:1:1 as solvent system by thin layer chromatography; type: physicochemical
[7] = Retardation factor of the compound using EtOAc-pyridine-AcOH-H2O at ratio of 60:20:6:11 as solvent system by thin layer chromatography; type: physicochemical
Cavia porcellus [8] = species: Cavia porcellus; test: Agonist activity at cholecystokinin receptor in NIH guinea pig assessed as gall bladder contraction at 7 ng by in situ assay; type: tissue-based; in short: as §1

- Activity (Cavia porcellus [1]): Active
- Activity (Cavia porcellus [2]): Active
SMILES: CSCC[C@H](NC(=O)[C@H](COS(=O)(=O)O)NC(=O)OC(C)(C)C)C(=O)NCC(=O)N[C@@H](Cc1c[nH]c2ccccc12)C(=O)N[C@@H](CCSC)C(=O)N[C@@H](CC(=O)O)C(=O)N[C@@H](Cc1ccccc1)C(N)=O

SMILES: CSCC[C@H](NC(=O)[C@H](Cc1ccc(OS(=O)(=O)O)cc1)NC(=O)[C@@H](N)CC(=O)O)C(=O)NCC(=O)N[C@@H](Cc1c[nH]c2ccccc12)C(=O)N[C@@H](CCSC)C(=O)N[C@@H](CC(=O)O)C(=O)N[C@@H](Cc1ccccc1)C(N)=O
- Activity (Cavia porcellus [3]): Active

- Activity (Cavia porcellus [4]): Active
- Rf [5]: 0.19
- Activity (Cavia porcellus [2]): Active
- Rf [6]: 0.55
- Rf [7]: 0.31
SMILES: CSCC[C@H](NC(=O)[C@H](CCCCOS(=O)(=O)O)NC(=O)OC(C)(C)C)C(=O)NCC(=O)N[C@@H](Cc1c[nH]c2ccccc12)C(=O)N[C@@H](CCSC)C(=O)N[C@@H](CC(=O)O)C(=O)N[C@@H](Cc1ccccc1)C(N)=O (Boc-[X1]MGWMDF-NH2)

- Activity (Cavia porcellus [2]): Active
- Activity (Cavia porcellus [8]): Active
SMILES: CSCC[C@H](NC(=O)[C@H](Cc1ccc(OS(=O)(=O)O)cc1)NC(=O)OC(C)(C)C)C(=O)NCC(=O)N[C@@H](Cc1c[nH]c2ccccc12)C(=O)N[C@@H](CCSC)C(=O)N[C@@H](CC(=O)O)C(=O)N[C@@H](Cc1ccccc1)C(N)=O (Boc-[sY]MGWMDF-NH2)
